Calls of active or inactive are those of the source. The rule behind the calls is not given here.
Tests used:
Cholinesterase [1] = target: T1, Cholinesterase (Homo sapiens, UniProt P06276); test: Inhibition of human BuChE at 10 uM by Ellman's spectrophotometric method
Outline: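 Percent inhibition of human BChE at a fixed 10 μM inhibitor concentration, by modified Ellman spectrophotometric assay in 96-well format. Incubations were run in duplicate. Values are the mean ± SEM of three independent experiments.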

Acetylcholinesterase [2] = target: T2, Acetylcholinesterase (Homo sapiens, UniProt P22303); test: Inhibition of human AChE by Ellman's spectrophotometric method
[3] = target: T3, Fatty-acid amide hydrolase 1 (Homo sapiens, UniProt O00519); test: Inhibition of human recombinant FAAH using AMC-AA as substrate preincubated with enzyme for 10 mins followed by substrate addition for 2 hrs by fluorometric analysis
T3 sequence (O00519 whole entry): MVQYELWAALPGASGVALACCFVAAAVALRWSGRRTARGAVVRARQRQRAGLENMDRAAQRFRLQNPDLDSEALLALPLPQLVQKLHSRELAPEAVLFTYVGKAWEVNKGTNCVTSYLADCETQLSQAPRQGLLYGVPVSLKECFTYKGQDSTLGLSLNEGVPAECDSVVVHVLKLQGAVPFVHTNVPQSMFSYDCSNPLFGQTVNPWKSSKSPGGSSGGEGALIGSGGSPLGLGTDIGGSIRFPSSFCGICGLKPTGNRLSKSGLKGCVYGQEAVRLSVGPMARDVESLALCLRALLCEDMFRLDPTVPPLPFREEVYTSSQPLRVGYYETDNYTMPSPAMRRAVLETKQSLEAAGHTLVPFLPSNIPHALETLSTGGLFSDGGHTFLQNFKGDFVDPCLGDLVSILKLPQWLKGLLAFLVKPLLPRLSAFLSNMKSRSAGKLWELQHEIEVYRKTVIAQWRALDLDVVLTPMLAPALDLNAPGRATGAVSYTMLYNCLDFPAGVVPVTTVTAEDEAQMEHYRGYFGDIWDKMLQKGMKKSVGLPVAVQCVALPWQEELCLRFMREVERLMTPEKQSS
Outline: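 Human recombinant FAAH preincubated with inhibitor at several concentrations for 10 min at room temperature with orbital shaking in Tris-HCl 125 mM, Na2EDTA 1 mM, pH 9.0. AMC-AA substrate (5 µM final) added, then 2 h at 37 °C with fluorescence read every 30 s (ex 340, em 450 nm). Percent inhibition taken against no-inhibitor and no-enzyme wells. IC50 given as mean ± SEM of at least two independent triplicate runs.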

[4] = target: Amyloid-beta precursor protein (Homo sapiens) (UniProt P05067); test: Inhibition of amyloid beta (1 to 40) (unknown origin) aggregation at 100 uM incubated for 2 hrs by Thioflavin T based fluorometric assay
Outline: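 Aβ40 (30 µM final) co-incubated with inhibitor (100 µM final) in PBS pH 7.4 containing 2% HFIP, 2 h at 25 °C. Thioflavin T (25 µM) then added and fluorescence read. Run in triplicate, reported as mean ± SEM.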

Cholinesterase [5] = target: T1, Cholinesterase; test: Inhibition of human BuChE by Ellman's spectrophotometric method
Outline: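 Human BChE, modified Ellman spectrophotometric assay in 96-well format. Incubations were run in duplicate. IC50 was determined for inhibitors giving >60% inhibition, from seven final concentrations (10⁻⁵ to 10⁻¹¹ M) diluted in work buffer from a 1000 μM DMSO stock. Values are the mean ± SEM of three independent experiments.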

[6] = Metal chelating activity assessed as Cu2+-compound complex formation by measuring global formation constant, log(beta)(CumHhLl) in 30% DMSO/water medium by pH potentiometric analysis
Outline: (§1)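 Cu2+ binding measured by pH-potentiometric titration in 30% w/w DMSO/H2O at 25.0 ± 0.1 °C, ionic strength 0.1 M KCl, with 0.08 M KOH as titrant. Ligand concentration was 4.4×10^-4 M, with Cu:L ratios of 0:1, 1:1 and 1:2. Glass and Ag/AgCl electrodes were checked by HCl/KOH calibration (Gran's method), pKw 14.66. Protonation and complex stability constants came from fitting the data to an equilibrium model.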

Cholinesterase [7] = target: T1, Cholinesterase; test: Potency index, ratio of donepezil IC50 to test compound IC50 for inhibition of human BuChE by Ellman's spectrophotometric method
Acetylcholinesterase [8] = target: T2, Acetylcholinesterase; test: Potency index, ratio of donepezil IC50 to test compound IC50 for inhibition of human AChE by Ellman's spectrophotometric method
[9] = Metal chelating activity assessed as Cu2+-compound complex formation at Cu2+:compound concentration ratio of 1:1 to 1:2 in 30% DMSO/water medium by pH potentiometric analysis; outline: as §1
Homo sapiens = species: Homo sapiens; test: Selectivity index, ratio of IC50 for human BuChE to IC50 for human AChE
[10] = Cytotoxicity against human HepG2 cells assessed as inhibition of cell viability incubated for 24 hrs by MTT assay; type: toxicity, cell-based
Outline: (§2)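 Cells from ATCC; SH-SY5Y grown in 1:1 MEM/Ham's F12, HepG2 in MEM with NEAA, both with 10% heat-inactivated FBS, glutamine, penicillin-streptomycin, 37 °C, 5% CO2. Seeded 10,000-25,000 cells/well, next day exposed to half-log serial dilutions (100 µM to 100 nM) in 1% DMSO final, with untreated controls. After 24 or 48 h, MTT 0.5 mg/mL for 3–4 h at 37 °C; formazan dissolved in DMSO/EtOH 1:1, absorbance 570 nm.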

[11] = Metal chelating activity assessed as compound-Cu2+ complex formation at stoichiometric ratio of 1:1 in 30% w/w DMSO/H2O medium by ESI-MS spectral analysis
Outline: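 ESI-MS on an ion-trap instrument in positive and negative ion modes of Cu2+:ligand 1:1 solution in 30% w/w DMSO/H2O. Ligand concentration 2.6×10^-4 M, pH 5.68. Spray voltage ±4.5 kV, capillary temperature 280 °C, N2 sheath gas.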

[12] = Cytotoxicity against human SH-SY5Y cells assessed as inhibition of cell viability incubated for 24 hrs by MTT assay; type: toxicity, cell-based; outline: as §2
[13] = Protonation constant of the compound, logKi in 30% w/w DMSO/H2O medium; type: physicochemical
Outline: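 pH-potentiometric titration in 30% w/w DMSO/H2O at 25.0 ± 0.1 °C, ionic strength 0.1 M KCl, titrant 0.08 M KOH, ligand 4.4×10^-4 M. Glass and Ag/AgCl electrodes conditioned in DMSO/water mixtures and calibrated by HCl/KOH titration (Gran's method); pKw 14.66. Stepwise protonation constants obtained by fitting the titration data.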

[14] = Cytotoxicity against human HepG2 cells assessed as inhibition of cell viability incubated for 48 hrs by MTT assay; type: toxicity, cell-based; outline: as §2
[15] = Cytotoxicity against human SH-SY5Y cells assessed as inhibition of cell viability incubated for 48 hrs by MTT assay; type: toxicity, cell-based; outline: as §2
[16] = Metal chelating activity assessed as compound-Zn2+ complex formation at compound:Zn2+ concentration ratio of 1:1 in DMSO-d6/D2O medium by 1H-NMR analysis

T2 sequence (P22303 whole entry): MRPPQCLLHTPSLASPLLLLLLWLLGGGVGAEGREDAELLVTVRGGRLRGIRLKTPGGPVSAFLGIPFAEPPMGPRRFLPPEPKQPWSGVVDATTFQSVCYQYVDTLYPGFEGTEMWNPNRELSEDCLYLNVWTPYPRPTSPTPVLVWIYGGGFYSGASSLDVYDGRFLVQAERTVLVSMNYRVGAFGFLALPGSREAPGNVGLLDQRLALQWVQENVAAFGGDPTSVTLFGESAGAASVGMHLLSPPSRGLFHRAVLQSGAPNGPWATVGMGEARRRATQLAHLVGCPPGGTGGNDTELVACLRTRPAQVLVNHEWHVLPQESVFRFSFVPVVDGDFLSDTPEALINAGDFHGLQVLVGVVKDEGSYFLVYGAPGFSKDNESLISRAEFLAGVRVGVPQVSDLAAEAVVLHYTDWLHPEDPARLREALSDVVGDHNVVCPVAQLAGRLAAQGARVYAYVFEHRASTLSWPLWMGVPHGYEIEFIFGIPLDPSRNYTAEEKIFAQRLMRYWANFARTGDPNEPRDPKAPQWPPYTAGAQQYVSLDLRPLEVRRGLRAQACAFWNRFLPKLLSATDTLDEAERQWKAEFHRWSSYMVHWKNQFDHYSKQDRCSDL
T1 sequence (P06276 whole entry): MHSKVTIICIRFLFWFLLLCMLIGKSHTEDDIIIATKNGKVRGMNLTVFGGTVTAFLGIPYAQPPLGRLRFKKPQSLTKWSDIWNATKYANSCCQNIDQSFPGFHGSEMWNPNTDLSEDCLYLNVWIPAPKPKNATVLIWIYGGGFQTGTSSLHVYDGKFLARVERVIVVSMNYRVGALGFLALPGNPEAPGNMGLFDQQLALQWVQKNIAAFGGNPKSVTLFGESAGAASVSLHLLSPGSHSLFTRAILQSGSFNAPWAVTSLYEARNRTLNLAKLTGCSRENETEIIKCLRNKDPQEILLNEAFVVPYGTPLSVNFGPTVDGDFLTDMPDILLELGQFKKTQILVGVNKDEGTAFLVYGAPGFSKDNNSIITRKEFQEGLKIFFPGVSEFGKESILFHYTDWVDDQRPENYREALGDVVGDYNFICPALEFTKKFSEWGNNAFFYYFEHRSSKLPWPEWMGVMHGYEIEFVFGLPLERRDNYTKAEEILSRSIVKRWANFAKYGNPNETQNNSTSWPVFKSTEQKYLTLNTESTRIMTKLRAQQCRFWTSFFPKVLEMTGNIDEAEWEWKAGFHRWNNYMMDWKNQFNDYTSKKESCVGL
Sequence of Amyloid-beta precursor protein (Homo sapiens) (P05067 whole entry): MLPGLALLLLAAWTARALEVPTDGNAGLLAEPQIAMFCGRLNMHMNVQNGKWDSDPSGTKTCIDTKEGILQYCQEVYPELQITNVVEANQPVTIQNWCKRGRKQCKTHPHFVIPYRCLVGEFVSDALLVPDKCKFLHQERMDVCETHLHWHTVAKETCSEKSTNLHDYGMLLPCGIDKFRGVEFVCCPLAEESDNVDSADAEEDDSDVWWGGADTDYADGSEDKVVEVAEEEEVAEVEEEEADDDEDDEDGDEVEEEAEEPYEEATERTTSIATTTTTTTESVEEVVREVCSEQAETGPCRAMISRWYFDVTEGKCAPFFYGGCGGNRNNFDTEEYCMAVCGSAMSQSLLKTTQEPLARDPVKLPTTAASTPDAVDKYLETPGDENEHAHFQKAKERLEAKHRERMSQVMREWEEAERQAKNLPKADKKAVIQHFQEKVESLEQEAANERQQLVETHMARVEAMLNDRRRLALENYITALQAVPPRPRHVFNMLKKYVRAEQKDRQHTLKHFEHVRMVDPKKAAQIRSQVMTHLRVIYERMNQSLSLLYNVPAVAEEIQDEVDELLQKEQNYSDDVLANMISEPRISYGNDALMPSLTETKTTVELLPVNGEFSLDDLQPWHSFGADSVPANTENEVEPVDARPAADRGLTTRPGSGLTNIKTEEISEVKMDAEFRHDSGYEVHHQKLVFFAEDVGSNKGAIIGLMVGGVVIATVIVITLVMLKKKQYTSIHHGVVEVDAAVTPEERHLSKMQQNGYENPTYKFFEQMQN

Structure (SMILES)	IC50 (Acetylcholinesterase [2])	IC50 [3]	IC50 (Cholinesterase [5])	other results
O=C(COc1cc(F)ccc1[N+](=O)[O-])NCC1CCN(Cc2ccccc2)CC1	103 nM	28100 nM	–	inhibition (Cholinesterase [1]): 54%
COc1ccc(OCC(=O)NCCN2CCN(Cc3ccccc3)CC2)cc1	300 nM	51900 nM	–	inhibition (Cholinesterase [1]): 25%; inhibition [4]: 30%
O=C(COc1ccc(-c2ccccc2)cc1)NCC1CCN(Cc2ccccc2)CC1	1700 nM	23300 nM	5580 nM	–
COc1ccc(OCC(=O)NCC2CCN(Cc3ccccc3)CC2)cc1	880 nM	40800 nM	–	inhibition (Cholinesterase [1]): 55%
O=C(COc1ccc(CCc2ccccc2)cc1)NCC1CCN(Cc2ccccc2)CC1	135 nM	23800 nM	5080 nM	–
O=C(COc1ccc(Cl)cc1[N+](=O)[O-])NCCN1CCN(Cc2ccccc2)CC1	0.8 nM	41600 nM	1410 nM	log(activity) [6]: -1.81; Ratio IC50 (Cholinesterase [7]): 3; Ratio IC50 (Acetylcholinesterase [8]): 21; Activity [9]: Active; Ratio IC50 (Homo sapiens): 1760; IC50 at 24 h [10]: > 100000 nM; Activity [11]: Active; IC50 at 24 h [12]: > 100000 nM; log(activity) [13]: 2.89; IC50 at 48 h [14]: > 100000 nM; IC50 at 48 h [15]: > 100000 nM; Activity [16]: Active
Cc1cc(Br)cc(C)c1OCC(=O)NCC1CCN(Cc2ccccc2)CC1	595 nM	28600 nM	2220 nM	–
O=C(COc1ccc(Cl)cc1)NCCN1CCN(Cc2ccccc2)CC1	189 nM	> 100000 nM	2150 nM	inhibition [4]: 30%
O=C(COc1ccc(-c2ccccc2)cc1)NCCN1CCN(Cc2ccccc2)CC1	735 nM	63900 nM	969 nM	–
O=C(Oc1ccc([N+](=O)[O-])cc1)N1CCN(Cc2cccc(Oc3ccccc3)c2)CC1	–	19 nM	–	–
O=C(COc1ccccc1C(F)(F)F)NCC1CCN(Cc2ccccc2)CC1	767 nM	38200 nM	1020 nM	–

Source: ChEMBL document CHEMBL5120833, “Structure-based design of novel donepezil-like hybrids for a multi-target approach to the therapy of Alzheimer's disease” (Eur J Med Chem, 2022)
